Results on two molecules are retold here after ChEMBL document CHEMBL4715860 (J Med Chem, 2020).

Series [1] in a line: Elimination half life in C57BL/6J mouse plasma at 25 mg/kg, po administered as single dose by mass spectrometry based UHPLC analysis. The format is ADME, organism-based. The settings on record: read-out: beta t1/2 (converted). The procedure, abridged: (§1)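 One oral dose of 25 mg/kg to female C57BL/6J mice. Plasma and brain concentrations followed over time, n = 3 per time point (mean).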

Series [2] concerns the target T1, Phosphatidylinositol 4,5-bisphosphate 3-kinase catalytic subunit delta isoform (Homo sapiens, UniProt O00329).
T1 sequence (O00329 whole entry): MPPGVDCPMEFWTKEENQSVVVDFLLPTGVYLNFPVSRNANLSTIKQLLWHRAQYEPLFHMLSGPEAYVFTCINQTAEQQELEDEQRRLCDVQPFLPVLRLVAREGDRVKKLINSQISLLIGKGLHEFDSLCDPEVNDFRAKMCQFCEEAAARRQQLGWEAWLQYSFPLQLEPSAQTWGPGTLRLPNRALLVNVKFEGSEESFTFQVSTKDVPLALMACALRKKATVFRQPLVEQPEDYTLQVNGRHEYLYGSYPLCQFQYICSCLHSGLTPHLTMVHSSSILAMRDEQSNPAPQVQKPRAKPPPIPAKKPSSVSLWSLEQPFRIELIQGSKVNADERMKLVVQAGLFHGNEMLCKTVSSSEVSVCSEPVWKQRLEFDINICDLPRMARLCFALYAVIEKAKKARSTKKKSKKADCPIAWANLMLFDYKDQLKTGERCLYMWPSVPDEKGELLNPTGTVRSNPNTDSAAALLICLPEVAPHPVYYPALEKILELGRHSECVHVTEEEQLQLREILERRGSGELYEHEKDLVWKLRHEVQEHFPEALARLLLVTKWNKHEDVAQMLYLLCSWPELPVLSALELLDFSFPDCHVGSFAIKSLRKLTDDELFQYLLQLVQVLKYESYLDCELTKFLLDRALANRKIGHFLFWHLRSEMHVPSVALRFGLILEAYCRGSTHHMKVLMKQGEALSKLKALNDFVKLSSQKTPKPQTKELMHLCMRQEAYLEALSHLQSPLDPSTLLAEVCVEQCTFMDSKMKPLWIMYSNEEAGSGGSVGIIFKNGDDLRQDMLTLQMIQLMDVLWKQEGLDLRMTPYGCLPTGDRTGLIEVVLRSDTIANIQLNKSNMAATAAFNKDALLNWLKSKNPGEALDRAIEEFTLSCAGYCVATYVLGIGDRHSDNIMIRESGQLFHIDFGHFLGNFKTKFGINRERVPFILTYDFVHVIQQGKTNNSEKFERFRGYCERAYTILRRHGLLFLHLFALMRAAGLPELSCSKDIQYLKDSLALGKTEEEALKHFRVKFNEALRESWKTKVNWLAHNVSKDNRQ
Briefly: Binding affinity to wild-type human partial length PIK3CD (R108 to Q1044 residues) expressed in HEK293 cells measured after 1 hr by Kinomescan method. Type of series: cell-based. The procedure, abridged: (§2)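 Compound given as an 11-point threefold series from 30 μM, in technical duplicate. Kd from a Hill fit with slope fixed at −1.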

The target in series [3] is Phosphatidylinositol 3-kinase catalytic subunit type 3 (Homo sapiens, UniProt Q8NEB9). Briefly: Binding affinity to wild-type human partial length VPS34 (S282 to H879 residues) expressed in HEK293 cells measured after 1 hr by Kinomescan method. Type of series: cell-based. The procedure, abridged: as §2
Sequence of Phosphatidylinositol 3-kinase catalytic subunit type 3 (Q8NEB9 whole entry, the tested form may be a part): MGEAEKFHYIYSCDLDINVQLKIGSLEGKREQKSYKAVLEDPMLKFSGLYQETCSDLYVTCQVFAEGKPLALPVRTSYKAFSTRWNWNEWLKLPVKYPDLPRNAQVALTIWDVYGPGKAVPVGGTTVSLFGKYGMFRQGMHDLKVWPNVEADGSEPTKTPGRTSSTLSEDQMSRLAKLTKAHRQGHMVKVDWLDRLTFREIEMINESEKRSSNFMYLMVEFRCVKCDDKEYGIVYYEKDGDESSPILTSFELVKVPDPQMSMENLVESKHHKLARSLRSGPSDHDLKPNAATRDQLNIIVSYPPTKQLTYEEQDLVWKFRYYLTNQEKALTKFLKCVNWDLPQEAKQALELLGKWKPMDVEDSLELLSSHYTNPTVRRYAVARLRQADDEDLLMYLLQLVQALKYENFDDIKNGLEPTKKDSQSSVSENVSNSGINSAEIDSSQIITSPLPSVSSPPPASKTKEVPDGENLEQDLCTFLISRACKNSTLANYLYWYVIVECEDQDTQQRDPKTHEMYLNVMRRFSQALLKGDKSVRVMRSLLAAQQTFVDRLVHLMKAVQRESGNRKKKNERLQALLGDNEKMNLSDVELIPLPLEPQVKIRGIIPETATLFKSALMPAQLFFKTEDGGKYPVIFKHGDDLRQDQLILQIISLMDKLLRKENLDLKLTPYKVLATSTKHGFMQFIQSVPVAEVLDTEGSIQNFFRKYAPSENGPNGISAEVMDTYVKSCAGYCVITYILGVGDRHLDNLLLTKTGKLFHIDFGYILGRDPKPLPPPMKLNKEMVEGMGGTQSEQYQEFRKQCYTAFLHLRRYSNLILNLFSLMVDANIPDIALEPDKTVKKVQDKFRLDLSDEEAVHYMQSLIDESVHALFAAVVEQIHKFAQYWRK
Series [4] has as its system Mus musculus. As to the kind of experiment: In vivo inhibition of mTORC1 signalling in C57BL/6J mouse assessed as reduction in RPS6 phosphorylation at S235/236 residue in brain at 25 mg/kg, po measured after 0.5 to 2 hrs by Western blot analysis. The settings on record: time 0.5-2 hrs. Type of series: functional, organism-based. In short, it runs like this: (§3)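 Time course in female C57BL/6J mice after 25 mg/kg p.o.: cortex taken at set time points and western blotted for pS6 and pPKB. Signals quantified against α-tubulin as % of control cortex; n = 3 per time point and n = 9 controls. Brain compound level measured in the same mice.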
In general terms: Immunoblotting shows a protein as a band on a membrane.

Series [5] is described as follows: Clearance in C57BL/6J mouse plasma at 10 mg/kg, po administered as single dose by mass spectrometry based UHPLC analysis. The format is ADME, organism-based. In short, it runs like this:
(§4)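 Female C57BL/6J mice, one oral dose of 10 mg/kg in 20% Captisol; plasma and brain levels over time, n = 3 per time point (mean).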

A short description of series [6]: AUC (0 to 8 hrs) in male Sprague-Dawley rat plasma at 5 mg/kg, po. Type of series: ADME, organism-based. Set-up: time < 8 hr, route oral, dose 5 mg/kg. The procedure, abridged: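 Male Sprague Dawley rats, single oral dose of 5 mg/kg. Plasma and brain concentrations measured over 8 h, n = 3, mean ± SEM; AUC0−8 computed from the time course.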
Series [7] is described as follows: Metabolic stability in Beagle dog hepatocytes assessed as half-life at 5 uM incubated for 3 hrs by LC-MS analysis. Type of series: ADME, cell-based, Canis lupus familiaris, Hepatocyte. The procedure, abridged: (§5)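 Cryopreserved primary hepatocytes in suspension from CD-1 mouse, Sprague-Dawley rat, Beagle dog and human. Compound at 5 μM final (from 10 mM DMSO stock). Samples taken at 0, 15, 60, 90 and 180 min and quenched with ACN plus internal standard. Parent quantified by LC-MS. Hepatocyte-free medium incubations served as negative control; 7-ethoxycoumarin as positive control. Duplicate; CLint per 10^6 cells and t1/2.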

Series [8] can be described thus: Cmax in C57BL/6J mouse plasma at 25 mg/kg, po administered as single dose by mass spectrometry based UHPLC analysis. Also noted: route oral, dose 25 mg/kg. Type of series: ADME, organism-based. The procedure, abridged: as §1
Series [9] is described as follows: AUC (0 to 8 hrs) in C57BL/6J mouse plasma at 10 mg/kg, po administered as single dose by mass spectrometry based UHPLC analysis. Type of series: ADME, organism-based. Set-up: time < 8 hr, route oral, dose 10 mg/kg. In short, it runs like this:
as §4

The subject of series [10] is Mus musculus. As to the kind of experiment: In vivo inhibition of PI3Kalpha C57BL/6J mouse assessed as increase in plasma insulin concentration at 25 mg/kg, po measured after 8 hrs by ELISA. The format is functional, organism-based. In short, it runs like this: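 Female C57BL/6J mice given one oral dose (25 mg/kg); plasma insulin and glucose monitored over time, mean ± SEM.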

Series [11] concerns Mus musculus. As to the kind of experiment: In vivo inhibition of mTORC2 in C57BL/6J mouse assessed as reduction in PKB/Akt phosphorylation at Ser473 in brain at 25 mg/kg, po measured after 0.5 to 2 hrs by Western blot analysis. The format is functional, organism-based. The settings on record: time 0.5-2 hrs. The procedure, abridged: as §3
A short description of series [12]: Tmax in C57BL/6J mouse brain at 10 mg/kg, po administered as single dose by mass spectrometry based UHPLC analysis. The format is ADME, organism-based. The procedure, abridged:
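Female C57BL/6J mice dosed orally at 10 mg/kg in 20% Captisol, either once or once daily for 4 days with sampling after the last dose on day 4. Plasma and brain concentrations followed over time. Tmax taken from at least 3 time points.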

A short description of series [13]: Toxicity in Balb/c nude mouse assessed as change in body weight at 150 mg/kg, po administered once daily for 14 days measured for 7 days starting from post last dose. Type of series: organism-based. The settings on record: in vivo, 504 h, time 21 day.
A short description of series [14]: Metabolic stability in Sprague-Dawley rat hepatocytes assessed as half-life at 5 uM incubated for 3 hrs by LC-MS analysis. Type of series: ADME, cell-based, Hepatocyte. The procedure, abridged: as §5
Series [15] is described as follows: Metabolic stability in human hepatocytes assessed as parent compound remaining at 5 uM incubated for 3 hrs by LC-MS analysis. Type of series: ADME, cell-based, Hepatocyte. The settings on record: read-out: Stabilty. The procedure, abridged: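 Cryopreserved primary hepatocytes in suspension (CD-1 mouse, Sprague-Dawley rat, Beagle dog, human). Compound diluted from 10 mM DMSO stock to 5 μM final. Sampled at 0, 15, 60, 90 and 180 min, protein precipitated with ACN plus internal standard, supernatant analysed by LC−MS. Run in duplicate. 7-ethoxycoumarin as positive control. Hepatocyte-free medium incubations as negative control.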

Active and inactive are the calls of the source. The rule behind the calls is not given here.

Take `C[C@@H]1COCCN1c1nc(-c2cnc(N)cc2C(F)F)nc(N2[C@H](C)COC[C@@H]2C)n1`: the half-life in series [1] is 2.4 h. For the same molecule, the figures for the Kd in [2] and in series [3] were 3500 nM and 65 nM, respectively. In addition, the inhibition result in series [4] and in series [11] was “Active” in each case. The CL/F (usually clearance divided by bioavailability, as obtained after extravascular dosing) in [5] is 56.6 mL/min/kg. The AUC(0-t) – broadly, exposure summed from dosing to a finite time, without extrapolation to infinity – at 8 h in [6] amounted to 2430 ng·h/mL; in series [9], 2940 ng·h/mL. The half-life at 5 µM in series [7] was found to be 8.17 h; in series [14], 2.7 h. In addition, in series [8], the Cmax (in general, the peak of the concentration-time curve) was determined as 1830 ng/mL. Also, the inhibition result in series [10] was “inactive”. Besides, in series [12], the Tmax – broadly, the time at which the peak concentration occurs – is 0.5 h. Further, the Activity entry in [13] is reported as “Non-Toxic”. Moreover, the remaining at 3 h, 5 µM in series [15] was found to be 44%.
Take `C[C@@H]1COCCN1c1nc(-c2cnc(N)cc2C(F)F)nc(N2CCOCC2(C)C)n1`: the Kd (in general, the free concentration of one partner at which half of the binding sites on the other are occupied at equilibrium, for simple one-to-one binding) in series [2] was determined as 2450 nM; in series [3] it was 28 nM.
